GSTO1 counter – inhibitors of recombinant GSTO1, primary screen, counter-screen for RBBP9 inhibitor project, biochemical, fluorescence polarization. Glutathione S-transferase omega-1 (Homo sapiens), P78417. activity-based probe fluorescence polarization. actives 1.1% (n = 300,000). inhibition, % at 5.96 µM;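 active = inhibition above the campaign mean inhibition plus 3 SD, cut at about 35% in these data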;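 note: 0% = GSTO1-1 with DMSO and 100% = wells lacking GSTO1-1 enzyme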
Target sequence (P78417 whole entry, looked up): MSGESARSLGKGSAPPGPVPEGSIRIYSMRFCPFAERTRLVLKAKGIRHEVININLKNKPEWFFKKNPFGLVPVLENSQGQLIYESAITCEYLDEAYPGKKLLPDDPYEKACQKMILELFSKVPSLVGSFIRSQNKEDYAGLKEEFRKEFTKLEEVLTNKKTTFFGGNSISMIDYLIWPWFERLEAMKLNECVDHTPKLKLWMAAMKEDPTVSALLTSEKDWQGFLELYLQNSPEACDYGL
CTSL1 counter – Fasciola hepatica cathepsin L1 inhibitors, primary screen, counter-screen for PFM18AAP inhibitor project, biochemical, QFRET, fluorogenic peptide substrate | recombinant F. hepatica cathepsin L1, Z-Leu-Arg-MCA fluorescence | inhibition, % at 5.96 µM | actives 0.49% (n = 300,000) | AID 1906, 2009;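 active = inhibition above the mean of all tested compounds plus 3 SD, set per screening campaign, cut at about 17% in these data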;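 note: 0% = plate median of test compound wells and 100% = 1 µM Z-Phe-Ala-diazomethylketone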
PAD4 inh – human PAD4 inhibitors, primary screen, biochemical, fluorescence polarization, 1536-well format; Protein-arginine deiminase type-4 (Homo sapiens), Q9UM07; recombinant PAD4, RCA probe fluorescence polarization; inhibition, % at 6.36 µM; actives 0.41% (n = 330,000);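 active = percent inhibition above a cutoff equal to the mean of all tested compounds plus 3 SD, cut at about 15% in these data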;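 note: 0% = PAD4 with RCA probe and DMSO and 100% = probe without PAD4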
TDP2 inh – human TDP2 enzyme inhibitors, primary screen, biochemical, epi absorbance, recombinant enzyme; actives 0.34% (n = 370,000); AID 720702, 2013; inhibition, % at 12.8 µM; Tyrosyl-DNA phosphodiesterase 2 (Homo sapiens), O95551; T5PNP hydrolysis, p-nitrophenol absorbance 415 nm;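 active = inhibition above the mean of all tested compounds plus 3 SD, set per campaign, cut at about 25% in these data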;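 note: 0% = DMSO with enzyme and 100% = buffer with substrate but no TDP2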
Target sequence (O95551 whole entry, looked up): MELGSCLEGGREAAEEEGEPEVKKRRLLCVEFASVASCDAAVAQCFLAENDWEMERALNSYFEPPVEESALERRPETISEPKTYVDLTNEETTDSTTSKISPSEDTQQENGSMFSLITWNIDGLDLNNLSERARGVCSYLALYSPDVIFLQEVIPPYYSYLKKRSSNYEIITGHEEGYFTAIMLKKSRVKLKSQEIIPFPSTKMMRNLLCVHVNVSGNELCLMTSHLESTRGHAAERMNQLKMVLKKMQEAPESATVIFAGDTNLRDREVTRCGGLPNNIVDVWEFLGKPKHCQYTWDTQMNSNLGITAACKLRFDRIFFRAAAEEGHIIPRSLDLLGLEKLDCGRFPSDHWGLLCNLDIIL
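Read-out basis: percent inhibition. System: recombinant human TDP2. Buffer or medium: Mg2+-containing Tris-HCl buffer, pH 7.5. Repeats: single replicate. Timing: reaction 2 h, 37 °C. Benchmarks: high control without enzyme, low control DMSO plus TDP2. Probe or stimulus: 5 mM T5PNP. Doses: 12.8 µM only. Measured by: epi absorbance of p-nitrophenol freed from T5PNP by hydrolysis.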
PAD4 FP conf – human PAD4 inhibitors, confirmation, biochemical, fluorescence polarization. inhibition, % at 6.36 µM. actives 28% (n = 1,200). recombinant PAD4, RCA probe fluorescence polarization. AID 488796, 2010. shares compounds with PAD4 inh;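 active = mean inhibition across replicates above the hit cutoff set by the earlier primary screen, cut at about 15% in these data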;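 note: inhibitors block active-site labeling by the probe so polarization falls; 0% = PAD4 with probe and DMSO and 100% = probe without PAD4 enzyme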
TDP2 inh conf – human TDP2 enzyme inhibitors, retest, confirmation, biochemical, epi absorbance, recombinant enzyme. shares compounds with TDP2 inh. absorbance read-out. inhibition, % at 12.8 µM. actives 22% (n = 1,100). AID 743263, 2014; in the data active = inhibition above about 25%;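 note: 0% = vehicle with enzyme and 100% = no enzyme buffer only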
The depositor's hits bear a star; x = no result shown. Shown are actives, neighbours in structure and some others; about 1.4% of the full set was active somewhere.

SMILES | GSTO1 counter | CTSL1 counter | PAD4 inh | TDP2 inh | PAD4 FP conf | TDP2 inh conf
COc1ccc(CN2C3=NC(c4ccccc4)CC(=O)N3/C(=C\c3ccccc3)C2c2ccccc2)c(OC)c1 (stereo unspecified) | x | x | x | 8.3 | x | x
COC(=O)[C@]12C[C@H](CC(=O)N3CCCCC3)C(=O)N(Cc3ccco3)C1=C[C@H](COCc1ccccc1)O[C@@H]2C | x | x | x | -8.3 | x | x
COc1cc2c(C#N)c(N3CCOCC3)nc(N)c2c(N)n1 | 6.8 | 1.0 | 18.2* | -3.6 | 0.5 | x
CCN(CCO)c1ccc(NC(=S)Nc2cccc(S(=O)(=O)N(C)C)c2)cc1 | 29.4 | 2.3 | 40.0* | 36.4* | -1.3 | 10.6
CCc1nnc(N/N=C/c2c(F)cccc2Cl)n1N | 22.6 | 0.8 | 37.3* | 57.8* | 2.3 | 4.5
CCOc1ccc(N=Nc2c(=O)[nH]n3c(C)cc(C)nc23)cc1 | 11.0 | -5.2 | -32.6 | 6.0 | x | x
O=C(O)CCc1ccc(-c2ccccc2)n1-c1cccc(C(=O)O)c1 | 7.7 | 0.9 | 1.4 | 7.0 | x | x
O=C1C=C(Nc2ccccc2)c2ccccc2C1=O | x | x | x | 21.9 | x | x
Cc1ccc(-c2nc3ccc(Br)cn3c2Cc2cccc(F)c2)cc1 | x | x | x | 4.9 | x | x
O=c1c2cc(F)ccc2sn1-c1ccccc1 | x | x | 40.5* | 4.3 | 36.2* | x
Cc1ccc(-n2nc(C)c3c2OC(N)=C(C#N)C3c2cccs2)cc1 (stereo unspecified) | 34.3 | -2.3 | 41.1* | -7.8 | 7.0 | x
CCOc1cc(/C=C2\C(=O)N(CCC#N)N=C2C)ccc1OCC(N)=O | 54.5* | -2.1 | 56.9* | 77.5* | -5.7 | 18.3
Cc1cc(=O)n(C2CCS(=O)(=O)C2)[nH]1 (stereo unspecified) | 74.3* | 5.3 | 80.2* | 70.4* | 3.2 | 26.2*
Cc1cc(N2CCCC2)c(C)cc1C=O | 1.2 | 2.0 | -0.1 | 0.3 | x | x
CCC(CO)Oc1cc(NCc2ccccc2)c2ncn(C(C)C)c2c1 (stereo unspecified) | x | x | -9.8 | 2.6 | x | x
COC(=O)c1ccc(C(=O)OC)c(NC(=O)CN2CCN(c3ccccc3OC)CC2)c1 | 23.8 | 3.7 | -0.3 | 13.9 | x | x
COC(=O)C1CN(C2CCCC2)CCS(=O)(=O)N1Cc1cn(Cc2ccc(C)cc2)nn1 (stereo unspecified) | x | x | x | -1.3 | x | x
Cc1n[nH]c(=S)n(/N=C/c2cccs2)c1=O | 23.0 | 0.8 | 18.2* | -10.3 | 4.7 | x
O=C1NC2=C(CCc3ccccc32)C(c2ccccc2)N1 (stereo unspecified) | 32.1 | 3.1 | 27.4* | 10.8 | 2.3 | x
CCOC(=O)N1CCN(C2=C(NS(=O)(=O)c3ccccc3)C(=O)c3ccccc3C2=O)CC1 | 11.8 | -2.8 | -6.7 | 64.3* | x | 11.1
COc1cc(/C=N\Nc2nncn2N)ccc1OC(C)=O | 2.8 | -2.2 | 30.7* | 57.1* | 6.6 | 4.9
COc1ccc(C2=NN(c3ccccc3)C(=O)/C2=C\c2ccc(O)c(OC)c2)cc1 | 53.8* | 1.2 | 67.0* | 45.6* | -1.8 | 2.0
CCOC(=O)[C@]12CCCC=C1N(Cc1ccc(OC)cc1)C(=O)[C@@H]2CC(=O)N1CCN(C(=O)C2CC2)CC1 | x | x | x | -3.9 | x | x
Cc1ccc(S(=O)(=O)c2c(N)n(CCCN(C)C)c3nc4ccccc4nc23)cc1 | -7.7 | 1.6 | 1.4 | -0.7 | x | x
CCn1c(CSc2nnc(-c3ccncc3)n2C)nc2cc(C(=O)O)ccc21 | 34.2 | -1.9 | 52.5* | 13.8 | 62.0* | x
SMILES | GSTO1 counter | CTSL1 counter | PAD4 inh | TDP2 inh | PAD4 FP conf | TDP2 inh conf
COc1ccc(-c2cc(=O)n(CCC#N)[nH]2)cc1 | 36.2* | -0.6 | 69.7* | 91.9* | 2.1 | 8.5
O=C(NNC1OC(CO)C(O)C(O)C1O)c1cccnc1 (stereo unspecified) | 9.8 | -0.5 | -7.6 | 11.1 | x | x
Cc1ccc(C(=O)N/C(=C\c2ccc(-c3ccccc3[N+](=O)[O-])o2)C(=O)NCCN(C)C)cc1 | 25.4 | 3.9 | -12.7 | 24.6* | x | 18.7
CCc1nnc(N/N=C/c2ccc(-c3ccc([N+](=O)[O-])cc3)o2)n1N | 16.7 | 2.7 | 25.3* | 67.8* | -3.8 | -4.7
COc1ccc(OC)c(C(C(=O)NC2CCCCC2)N(Cc2ccco2)C(=O)c2ccccn2)c1 (stereo unspecified) | -1.0 | -0.6 | -1.1 | -5.6 | x | x
CCOC(=O)N1CCN(C2=C(NS(=O)(=O)c3ccc(Br)cc3)C(=O)c3ccccc3C2=O)CC1 | x | x | x | 15.0 | x | x
COc1ccc(C(=O)NNC(=O)CSc2nc3c(c(=O)n(C)c(=O)n3C)n2C)cc1 | 16.9 | -3.2 | -6.6 | 25.2* | x | 6.7
CC(C)C(=O)N1CC[C@H]2[C@H](CCCN2Cc2cc(F)cc(F)c2)C1 | x | x | x | 8.4 | x | x
CCCc1c(O)nc(SCCN(CCC)CCC)[nH]c1=O | 2.5 | -1.1 | 48.1* | -1.9 | 4.3 | x
CC1=C2NC(N)=[N+](CC3CC3)C(Cc3ccccc3)[C@@H]2n2c(=O)n(-c3ccccc3)c(=O)n2C1 (stereo partly specified) | x | x | x | 4.9 | x | x
O=[N+]([O-])c1ccc(O)c(C=Nc2ccc3nc(-c4ccccc4)[nH]c3c2)c1 | -1.6 | 2.7 | -2.9 | -5.3 | x | x
COc1ccc(CCN(C)C(=O)C2CCCN(C3CCN(Cc4ccccc4)CC3)C2)cc1OC (stereo unspecified) | 1.5 | 1.3 | -4.4 | 31.7* | x | 8.6
Cc1ccccc1-n1nnnc1SCC(N)=O | 7.0 | -0.4 | -6.2 | 3.0 | x | x
CNC(=O)[C@@H](NC(=O)[C@H](CC(C)C)[C@H](O)C(=O)NO)C(C)(C)C | x | x | x | 0.9 | x | x
COC(=O)c1cc(C)nc(Sc2ccccc2N)n1 | 3.0 | -0.2 | 68.4* | 1.3 | 77.9* | x
COC(=O)[C@]12C[C@H](CC(=O)N3CCOCC3)C(=O)N(Cc3ccco3)C1=C[C@H](COCc1ccccc1)O[C@@H]2C | x | x | x | -5.6 | x | x
CCCCC1OC23CCCCC2C(C#N)(C#N)C1(C#N)C(=N)O3 (stereo unspecified) | 7.1 | 0.5 | 25.2* | 1.8 | 17.0* | x
CCOc1ccc2c(c1)-c1c(ssc1=S)C(C)(C)N2C(=O)c1ccco1 | 0.1 | 1.9 | 17.5* | -14.9 | 16.4* | x
Cc1nnc(N/N=C/c2ccc(-c3ccccc3F)o2)n1N | 30.2 | 4.8 | 25.1* | 58.6* | 2.0 | 3.1
COC(=O)C1C(O)=C(C=Nc2ccc(N)cc2)C(=O)CC1(C)C (stereo unspecified) | 16.3 | 0.2 | 47.5* | 54.4* | 3.0 | -3.8
CC1=CC(C)(C)N2C(=O)C3(C(C#N)=C(N)OC4=C3C(=O)CC(C)(C)C4)c3c(C)c(C)cc1c32 (stereo unspecified) | 1.5 | -0.3 | 39.9* | -3.1 | -4.5 | x
